Measured values published in paper PMC7680388 (Cell chemical biology, 2020).
Like-named read-outs stand apart in the source and are kept apart here. Blank lines part the entries; values can stand above or below the compound they belong to.

Legend:
MM.1R cells = experiment: Apoptosis flow cytometry; assay type: cell-based, Homo sapiens
In short: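 MM.1R cells were treated with test compound (10 μM) or vehicle (0.1% DMSO) for 8, 16 and 24 h. Cells were washed twice in cold DPBS and resuspended in cold Annexin V buffer (HEPES, EDTA, CaCl2) with 5 μg/mL Annexin V-510 and 50 μg/mL PI. They were held 15 min at room temperature in the dark, then run by flow cytometry (violet/blue lasers). Annexin V+/PI− cells were scored apoptotic; three biological replicates.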

solid tumors = settings: ref Huang et al., 2014; cited from earlier work
Rpn13 [1] = molecular target: T1, Rpn13 (Homo sapiens, UniProt Q16186); settings: ref Anchoori et al., 2013; cited from earlier work
Rpn13 [2] = molecular target: T1, Rpn13; settings: two different cancer cell lines, ref Dickson, et al., submitted, cited from earlier work
[3] = system: cancer (in cellulo and in vivo); settings: ref Anchoori et al., 2013; cited from earlier work
26S proteasome = experiment: Deubiquitylase activity of purified 26S proteasome; assay type: biochemical, human; settings: KDT-11 10 μM; b-AP15 1 μM; 1 nM purified 26S proteasome, 5 mM ATP; biological triplicate; Fig. 2F

T1 sequence (Q16186 whole entry): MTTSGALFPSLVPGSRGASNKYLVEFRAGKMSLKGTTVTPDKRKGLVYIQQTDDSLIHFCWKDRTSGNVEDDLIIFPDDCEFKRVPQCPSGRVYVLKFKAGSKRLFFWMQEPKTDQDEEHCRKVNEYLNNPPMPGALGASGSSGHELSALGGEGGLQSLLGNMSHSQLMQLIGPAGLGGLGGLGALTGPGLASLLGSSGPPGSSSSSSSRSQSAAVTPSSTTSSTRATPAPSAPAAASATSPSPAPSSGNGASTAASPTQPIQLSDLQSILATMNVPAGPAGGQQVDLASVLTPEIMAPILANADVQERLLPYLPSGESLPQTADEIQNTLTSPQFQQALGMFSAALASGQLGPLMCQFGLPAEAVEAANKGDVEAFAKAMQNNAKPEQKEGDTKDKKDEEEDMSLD

SMILES: CC(C)C[C@H](NC(=O)[C@H](Cc1ccccc1)NC(=O)c1cnccn1)B(O)O [Bortezomib]
induction of apoptosis and cell death, Annexin V/PI staining (MM.1R cells; 8, 16 and 24 hours): induces apoptosis and cell death rapidly
cells both Annexin V- and PI-positive (MM.1R cells; 16 hours, KDT-11 10 μM (Fig. 4), Bortezomib Supplementary Figure 4): ≈ 85%
dose-limiting toxicity (solid tumors): dose-limiting toxicity
efficacy as a single agent in solid tumors (solid tumors): unsuccessful as a single agent to treat solid tumors

SMILES: Cl.N[C@@H](Cc1ccccc1)C(=O)N1C/C(=C/c2ccc(Cl)c(Cl)c2)C(=O)/C(=C\c2ccc(Cl)c(Cl)c2)C1 [RA190]
engagement of Rpn13 in vitro (Rpn13 [1]): engages Rpn13 selectively in vitro
engagement of Rpn13 in cellulo (Rpn13 [2]): Rpn13 is not engaged by this compound in cellulo
engagement of Rpn13 in cellulo (Rpn13 [2]; listed as RA-190): does not engage Rpn13 in cells
anti-cancer activity in cellulo and in vivo [3]: displays interesting anti-cancer activity in cellulo and in vivo

effect on rate of Ub-AMC hydrolysis by 26S proteasome (26S proteasome): greater inhibition
SMILES: C=CC(=O)N1C/C(=C\c2ccc([N+](=O)[O-])cc2)C(=O)/C(=C/c2ccc([N+](=O)[O-])cc2)C1 [b-AP15]
